Assay results as given in ChEMBL document CHEMBL1142069, “Caspofungin in combination with amphotericin B against Candida parapsilosis” (Antimicrob Agents Chemother, 2007).
In brackets after ≈: the same amount, converted by molar mass. Activity calls are given as the source filed them. The calls are words filed in the database; no cut-off is given here.

Key:
Type in all cases: functional, organism-based
Candida parapsilosis [1] = assay: Growth inhibition of Candida parapsilosis after 24 hrs by broth dilution assay; conditions: Lodderomyces parapsilosis
Procedure, shortened: (§1)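 CLSI-derived checkerboard broth microdilution in RPMI 1640 with 0.165 M MOPS, pH 7.0. Final ranges were AMB 0.03–2.0 µg/ml and CAS 0.03–64 µg/ml, alone or combined. Inoculum 1.0 x 10^3 to 5.0 x 10^3 CFU/ml (2x), 35°C in air. OD490 read at 24 and 48 h; IC50/IC90 taken as 50%/90% turbidity reduction versus control. Quintuplicate.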

Candida parapsilosis [2] = assay: Antifungal activity against Candida parapsilosis at 0.5 ug/ml after 24 hrs
Procedure, shortened: (§2)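 Time-kill with C. parapsilosis strain no. 3. A 0.5 McFarland suspension was diluted 1:10 into MOPS-buffered RPMI 1640 with drug alone or combined, shaken at 35°C. Samples were taken at 0, 2, 6 and 24 h, serially diluted 10-fold and plated on Sabouraud dextrose agar. CFU counted after 48 h at 35°C; detection limit 20 CFU/ml. Triplicate.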

Candida parapsilosis [3] = assay: Growth inhibition of Candida parapsilosis after 48 hrs by broth dilution assay; conditions: Lodderomyces parapsilosis; procedure, shortened: as §1
Candida parapsilosis [4] = assay: Antifungal activity against Candida parapsilosis at 4 ug/ml after 24 hrs; procedure, shortened: as §2
Candida parapsilosis [5] = assay: Fungistatic effect on Candida parapsilosis at 256 ug/ml after 24 hrs

Structure (SMILES)	IC50 (Candida parapsilosis [1]) [µg/mL]	IC90 (Candida parapsilosis [1]) [µg/mL]	Activity (Candida parapsilosis [2])	IC50 (Candida parapsilosis [3]) [µg/mL]	IC90 (Candida parapsilosis [3]) [µg/mL]	Activity (Candida parapsilosis [4])	Activity (Candida parapsilosis [5])
C[C@@H]1[C@H](O)[C@@H](C)/C=C/C=C/C=C/C=C/C=C/C=C/C=C/[C@H](O[C@@H]2O[C@H](C)[C@@H](O)[C@H](N)[C@@H]2O)C[C@@H]2O[C@](O)(C[C@@H](O)C[C@@H](O)[C@H](O)CC[C@@H](O)C[C@@H](O)CC(=O)O[C@H]1C)C[C@H](O)[C@H]2C(=O)O [AMPHOTERICIN B]	0.16 (≈ 0.173 µM)	0.34 (≈ 0.368 µM)	inactive	0.18 (≈ 0.195 µM)	0.68 (≈ 0.736 µM)		
CC[C@H](C)C[C@H](C)CCCCCCCCC(=O)N[C@H]1C[C@@H](O)[C@@H](NCCN)NC(=O)[C@@H]2[C@@H](O)CCN2C(=O)[C@H]([C@H](O)CCN)NC(=O)[C@H]([C@H](O)[C@@H](O)c2ccc(O)cc2)NC(=O)[C@@H]2C[C@@H](O)CN2C(=O)[C@H]([C@@H](C)O)NC1=O [CASPOFUNGIN]	0.79 (≈ 0.723 µM)	1.36 (≈ 1.24 µM)		1.17 (≈ 1.07 µM)	2.33 (≈ 2.13 µM)	inactive	Active
